Laboratory results reported in PMC11529803 (Medicinal chemistry research : an international journal for …, 2024).
Structures can show the parent of a compound that is named as a salt. One block for each molecule: values may come before it.

Columns and labels:
[1] = cited from earlier work
[2] = In vivo metabolism and pharmacokinetics of LH708; set-up: species or system Slc3a1 KO male mice
[3] = tested on: Slc3a1-knockout mouse model of cystinuria; settings: after oral gavage; cited from earlier work
[4] = Crystal growth inhibition by in situ atomic force microscopy; settings: in situ AFM on {0001} growth hillocks
How it was run: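 Real-time in situ AFM in a fluid cell on hexagonal L-cystine crystals grown from aqueous supersaturated solution (pH 6.3), filtered and air-dried. Surface regenerated for 20 min by flowing supersaturated 2 mM cystine at 20 mL/h. Velocities of {1010} steps on the {0001} basal plane were measured without inhibitor (Vo), then with test compound at 15, 30 and 45 µM under identical conditions.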

[5] = L-cystine crystallization inhibition assay; settings: for EC50 relative to parent LH708: metabolites of LH708
How it was run: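 Supersaturated L-cystine solution was held with test compound over a concentration range for 72 h at 20 °C, then centrifuged at 14,000 rpm for 10 min at room temperature. Supernatant was diluted 10-fold in water and run in triplicate: potassium cyanide in PBS pH 7.4, 25 min shaking, then sodium nitroprusside, with absorbance read at 530 nm. Cystine was read off a standard curve; EC50 came from nonlinear regression.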

- plasma half-life ([2]; after LH708 single dose 150 μmol/kg): ~ 10 min
- main metabolic pathway ([2]; single iv or oral dose of LH708, plasma and urine): disulfide exchange
SMILES: CN1CCN(C(=O)[C@@H](N)CSSC[C@H](N)C(=O)N2CCN(C)CC2)CC1 [Compound 2, L-cystine bis(N′-methylpiperazide)]
- chemical and metabolic stability compared with L-CDME (1) [1]: chemically and metabolically more stable
- prevention of L-cystine stone formation [3]: active

- EC50 relative to parent LH708 [5]: ≤ 2 fold
SMILES: N[C@@H](CSSC[C@H](N)C(=O)N1CCNCC1)C(=O)N1CCNCC1 [Compound 3a, L-Cystine bis(piperazide) tetrahydrochloride]
- L-cystine crystal growth inhibition (step roughening and decrease of {1010} step velocity) [4]: less effective than the other two compounds

SMILES: Cl.Cl.Cl.Cl.N[C@@H](CSSC[C@H](N)C(=O)N1CCN(c2ccccc2)CC1)C(=O)N1CCN(c2ccccc2)CC1 [Compound 3e, L-Cystine bis(N′-phenylpiperazide) tetrahydrochloride]
- decrease in L-cystine crystallization inhibition activity ([5]; relative to LH708 (N4-methyl)): > 10 fold

SMILES: Cl.Cl.Cl.Cl.N[C@@H](CSSC[C@H](N)C(=O)N1CCCC12CCNCC2)C(=O)N1CCCC12CCNCC2 [Compound 3j, L-Cystine bis(1,8-diazaspiro[4.5]decan-1-yl) tetrahydrochloride]
- reduction in L-cystine crystallization inhibition ([5]; relative to structure isomer 3i): ~5 fold

SMILES: Cl.Cl.N[C@@H](CSSC[C@H](N)C(=O)NCCN1CCCC1=O)C(=O)NCCN1CCCC1=O [Compound 4e, L-Cystine bis(N′-pyrrolidin-2-one ethyleneamide) dihydrochloride]
- L-cystine crystallization inhibition activity (in words) [5]: lost almost all of its crystallization inhibition activity

- EC50 relative to parent LH708 [5]: ≤ 2 fold
SMILES: CN1CCN(C(=O)[C@@H](N)CSSC[C@H](N)C(=O)O)CC1.Cl.Cl.Cl [Compound 25, S-(((R)-2-Amino-3-(4-methylpiperazin-1-yl)-3-oxopropyl)thio)-L-cysteine trihydrochloride]
